Bioassay records deposited in PubChem by Sanford-Burnham Center for Chemical Genomics.
SUMO1-SIM PPI: modulators of SUMO1 protein-protein interactions, primary screen, biochemical, uHTS. Small ubiquitin-related modifier 1 (Homo sapiens), P63165. SUMO1 binding to a labelled peptide, TR-FRET, 1 h. inhibition, % at 20 µM. actives 0.33% (n = 360,000). AID 602429, 2012; in the data active = inhibition above about 37%
Target sequence (P63165 whole entry, looked up): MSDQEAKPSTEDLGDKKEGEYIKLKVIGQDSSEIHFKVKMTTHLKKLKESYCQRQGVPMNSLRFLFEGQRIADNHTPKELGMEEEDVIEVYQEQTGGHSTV
STEP block: STEP phosphatase inhibitors, primary screen, biochemical, fluorescence intensity, uHTS; Tyrosine-protein phosphatase non-receptor type 5 (Homo sapiens), P54829; recombinant STEP, OMFP fluorogenic substrate; inhibition, % at 20 µM; actives 0.25% (n = 360,000); AID 588621, 2011;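 active = inhibition at 20 µM, scaled per plate between control wells, above about 37%, limit read from the data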
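Assay system: isolated STEP enzyme / Timing: 20 min at room temperature, dark / Doses: 20 µM, 1% DMSO / Technique: fluorescence intensity, excitation 480 nm, emission 540 nm / Reagent: fluorogenic phosphatase substrate OMFP at 25 µM final / Measure: percent inhibition scaled to no-enzyme and uninhibited-enzyme controls, plate-pattern corrected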
DNMT1 inh: human DNMT1 methyltransferase inhibitors, primary screen, biochemical, molecular beacon, fluorescence, HinP1I cleavage, uHTS; inhibition (reported as % activation of signal), % at 10 µM; actives 0.83% (n = 360,000); AID 588458, 2011; in the data active = inhibition above about 50%
Scp1 inh: Scp-1 phosphatase inhibitors, primary screen, biochemical, colorimetric, uHTS | inhibition, % at 20 µM | Carboxy-terminal domain RNA polymerase II polypeptide A small phosphatase 1 (Homo … | actives 0.88% (n = 340,000) | AID 493091, 2011 | Recombinant Scp1, phosphopeptide, malachite green phosphate absorbance;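 active = inhibition above about 50% at 20 µM, limit read from the data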
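Test system – truncated SCP-1 phosphatase (76-261aa) · Reagent – Phosphorylated 17-residue peptide substrate · Incubation – 45 min room-temperature reaction, 5 min colour, 30 min stabiliser · Detection – colorimetric phosphate reagent with accelerator and stabiliser, absorbance at 630 nm · Measure – % inhibition at 20 µM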
CSN inh: inhibitors of CSN-mediated cullin deneddylation, primary screen, biochemical, fluorescence polarization, uHTS | inhibition, % at 12.5 µM | actives 0.38% (n = 360,000) | COP9 signalosome complex subunit 5 (Homo sapiens), Q92905 | Purified CSN, SCF-Nedd8-OG deneddylation | AID 651999, 2013;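 active = pattern-corrected inhibition above about 35%, with an unprinted fluorescence ratio check between 0.5 and 1.5, limit read from the data, passing the limit was not always enough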
Target sequence (Q92905 whole entry, looked up, one chain of several): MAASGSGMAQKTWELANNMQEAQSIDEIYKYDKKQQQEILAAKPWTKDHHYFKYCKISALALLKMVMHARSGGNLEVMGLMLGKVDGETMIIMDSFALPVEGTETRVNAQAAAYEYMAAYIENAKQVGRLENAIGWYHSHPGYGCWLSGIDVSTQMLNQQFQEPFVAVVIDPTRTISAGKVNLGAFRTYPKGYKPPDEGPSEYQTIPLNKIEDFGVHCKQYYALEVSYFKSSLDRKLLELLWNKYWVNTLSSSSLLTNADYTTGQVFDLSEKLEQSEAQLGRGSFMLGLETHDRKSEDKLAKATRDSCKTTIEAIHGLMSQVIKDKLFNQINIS
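Detection – fluorescence polarization · System – HEK293T-derived human Csn5 enzyme · Controls – substrate-only high control, full reaction low control · Timing – 90 min, room temperature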
LMPTP inh: LMPTP phosphatase inhibitors, primary screen, biochemical, fluorescence intensity, uHTS; Low molecular weight phosphotyrosine protein phosphatase (Homo sapiens), P24666; recombinant LMPTP-A, OMFP fluorogenic substrate; inhibition, % at 20 µM; actives 0.22% (n = 360,000);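 active = compounds that cut the enzyme signal by at least half of the control window in the single-dose screen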
Target sequence (P24666 whole entry, looked up): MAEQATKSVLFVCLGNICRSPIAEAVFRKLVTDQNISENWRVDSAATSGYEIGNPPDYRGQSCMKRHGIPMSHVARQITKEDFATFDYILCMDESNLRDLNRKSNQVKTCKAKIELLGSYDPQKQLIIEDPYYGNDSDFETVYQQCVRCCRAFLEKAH
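material = LMPTP-A | quantity = 0.625 nM enzyme | reagent = OMFP substrate, 400 µM final | buffer or medium = Bis-Tris pH 6.0, DTT, detergent | detection = endpoint fluorescence intensity from OMFP dephosphorylation | dosing = single 20 µM dose | read-out basis = % inhibition relative to no-enzyme and uninhibited control wells | control set = no-enzyme and uninhibited controls | timing = 50 min at room temperature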
Scp-1 conf: Scp-1 phosphatase inhibitors, retest, confirmation, biochemical, colorimetric, single concentration; shares compounds with Scp1 inh; recombinant SCP-1 catalytic domain, phosphate release, malachite green absorbance; inhibition, % at 20 µM; actives 61% (n = 2,500); AID 540281, 2011
Scp-1 MG ctr: colorimetric readout interference by compounds, confirmation, artefact control for Scp-1 inhibitor project, biochemical, single concentration | apparent inhibition (interference), % at 20 µM | Colorimetric interference counterscreen, malachite green absorbance 630 nm | 2,500 tested, under 10 active | shares compounds with Scp1 inh;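 note: compounds added after enzyme reaction finished so only phosphate colour detection is probed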
Scp1 DSF: Scp-1 binding by thermal shift, confirmation, orthogonal assay for Scp-1 inhibitor project, biophysical, differential scanning fluorimetry | shares compounds with Scp1 inh | Recombinant SCP1, Sypro Orange thermal shift Tm | thermal shift relative to vanadate control, % at 40 µM | actives 25% (n = 1,500) | AID 540329, 2011;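 active = substances whose mean melting-temperature shift, as a percentage of the reference inhibitor's shift, reaches about 5.3%, limit read from the data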
Hits are given with their value; . = inactive; / = not tested or not shown; ! = repeats disagree. Rows were chosen to be rich in hits. Some 1.9% of all compounds tested hit in one or more screens of this group.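 Rule for the calls, unless noted: active = inhibition of at least 30% at 20 µM; inactive = the rest.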

SMILES | SUMO1-SIM PPI | STEP block | DNMT1 inh | Scp1 inh | CSN inh | LMPTP inh | Scp-1 conf | Scp-1 MG ctr | Scp1 DSF
COc1cc(C(=O)NNC(=O)c2ccccc2OCc2c(C)noc2C)cc(OC)c1OC | . | . | . | . | . | . | / | / | /
CCCCCn1c(N)c(-c2nc3ccccc3s2)c2c([N+](=O)[O-])nn(C)c(=O)c21 | . | . | . | . | . | . | / | / | /
COCCN(C(=O)Cn1nnc2ccccc21)C(C(=O)NC1CCCCC1)c1ccc(OC)cc1OC (stereo not drawn) | . | . | . | 71 | . | . | 48 | . | .
O=C(CC1Sc2ccccc2NC1=O)Nc1cccc(C(=O)O)c1 (stereo not drawn) | . | . | . | 60 | . | . | 36 | . | .
O=C(CCC1CC(=O)Nc2ccccc21)NCc1ccc(F)cc1 (stereo not drawn) | . | . | . | . | . | . | . | . | /
O=C1/C(=C\c2ccco2)SC(=S)N1c1ccc(O)cc1 | . | . | . | . | . | . | / | / | /
CCc1ccc2c(CN(C)Cc3ccccc3OC)cc(=O)oc2c1 | . | . | . | . | . | . | / | / | /
CCOC(=O)c1c(NC(=O)COC(=O)CCCOc2ccc(OC)cc2)sc(C(=O)N(C)C)c1C | . | . | . | . | . | . | / | / | /
CC(C)C(=O)Nc1ccc(C(=O)N/N=C/c2cc(Br)cc(Br)c2O)cc1 | . | . | . | 55 | . | . | . | . | /
CCCc1ccc(C(=O)NNC(=O)c2ccc(Cl)cc2)cc1 | . | . | . | 94 | . | . | 74 | . | .
N#Cc1ccc(NC(=O)CSc2nc3[nH]c(=O)cc(O)c3s2)cc1 | . | . | . | . | . | . | / | / | /
COc1ccc(NC(=O)COC(=O)c2cc3c(s2)CCC3)cc1 | . | . | 66 | 57 | . | . | 63 | . | .
CN(/N=C/c1ccncc1)c1cnn(-c2ccc(F)c(Cl)c2)c(=O)c1Cl | . | . | . | 54 | 44 | . | . | . | /
CC(C)(C)OC(=O)NCCCCCc1cn(CC(=O)NCCCCCCCCCCC(=O)N2CCN(C(=O)OC(C)(C)C)CC2)nn1 | . | . | . | 61 | . | . | . | . | /
CCOc1cc(/C=C2\SC(=O)N(c3ccc(O)cc3)C2=O)ccc1O | . | . | . | . | . | . | / | / | /
Cc1ccc(-n2[nH]c(C)c(/C=N/Nc3ccc([N+](=O)[O-])cc3[N+](=O)[O-])c2=O)cc1 | . | . | . | 61 | . | . | 80 | . | 11
Cc1ccc(NC(=O)COc2ccc(/C=N/NC(=O)CSCc3ccccc3)cc2)cc1 | . | . | . | 85 | . | . | 70 | . | .
CCNC(=S)N1CCN(Cc2ccccc2)CC1 | . | . | . | . | . | . | / | / | /
CC(=O)c1cccc(NC(=O)Cn2nc(-c3ccc(Cl)cc3)ccc2=O)c1 | . | . | . | 51 | . | . | . | . | /
CC(=O)OC1CCC2C3CCc4cc(OP(=O)(N5CC5)N5CC5)ccc4C3CCC12C (stereo not drawn) | . | . | . | / | . | . | / | / | /
COc1cccc(C(=O)Nc2ccc(S(=O)(=O)NCc3ccco3)cc2)c1 | . | . | . | . | . | . | / | / | /
COc1cccc(C2c3c(-c4ccccc4)n[nH]c3C(=O)N2c2ccc(C(=O)O)cc2)c1 (stereo not drawn) | . | . | . | 53 | . | . | 52 | . | 24
Cc1csc2ncc(C(=O)N3CCCc4ccccc43)c(=O)n12 | . | . | . | 87 | . | . | . | . | /
Cc1cc(C)c(NC(=O)CN(C)S(=O)(=O)c2ccc3c(c2)n(C)c(=O)c(=O)n3C)c(C)c1 | . | . | . | . | . | . | . | . | /
O=C(O)c1cccc2c1/C(=N/Nc1ccc([N+](=O)[O-])cc1[N+](=O)[O-])c1ccccc1-2 | . | . | . | 86 | . | . | 57 | . | 12
SMILES | SUMO1-SIM PPI | STEP block | DNMT1 inh | Scp1 inh | CSN inh | LMPTP inh | Scp-1 conf | Scp-1 MG ctr | Scp1 DSF
c1ccc2[nH]c(-c3ccnc4ccccc34)nc2c1 | . | . | . | 100! | . | . | 79 | . | .
NS(=O)(=O)c1cccc(NC(=O)c2ccc3nc[nH]c3c2)c1 | . | . | . | 70 | . | . | 67 | . | .
CN(CC(=O)Nc1ccc(N2CCOCC2)cc1)C(=O)c1ccc(CS(C)(=O)=O)cc1 | . | . | . | . | . | . | / | / | /
Cc1ccc(NC(=O)CC2S/C(=N/c3nccs3)N(C)C2=O)c(C)c1 (stereo not drawn) | . | . | . | . | . | . | / | / | /
Cc1cccc(C)c1NC(=O)CCCCCC1NC(=O)NC1C (stereo not drawn) | . | . | . | . | . | . | . | . | /
Cc1cccc(NC(=O)CNC(=O)c2ccc3nc[nH]c3c2)c1C | . | . | . | 68 | . | . | 51 | . | .
CC(=O)N1CCN(C(=O)c2ccc(S(=O)(=O)Nc3cccc(C(F)(F)F)c3)cc2)CC1 | . | . | . | . | . | . | / | / | /
O=C(Nc1ccc(F)cc1F)N1CCN(CCc2ccccc2)CC1 | . | . | . | . | . | . | / | / | /
Cc1cccc2cc(C(c3nnnn3C(C)(C)C)N(Cc3ccco3)CC3CCCO3)c(=O)[nH]c12 (stereo not drawn) | . | . | . | 61 | . | . | 53 | . | .
CC(C)OCCOc1ccc2oc(-c3ccco3)cc(=O)c2c1 | . | . | . | 61 | . | . | 60 | . | .
COc1ccc(NC(=O)CN(c2ccccc2)S(=O)(=O)N(C)C)cc1OC | . | . | . | 76 | . | . | 69 | . | .
O=C(N/N=C/c1ccccn1)c1cc(-c2ccc(Br)s2)[nH]n1 | . | . | . | 67 | . | . | 52 | . | .
